# PGC1a Ac signal = raises PGC1a acetylation signal in U2OS cells; activation, % at 15.6 µM; AID 651723; U2OS PGC1a acetylation AlphaScreen, overnight; hit rate 0.21% among 350,000;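 active = every replicate reaching activation of at least 50%, whatever the mean replicate activation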;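 note: hits raise the AlphaScreen acetylation signal above neutral controls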
#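 System – flag-PGC1a/GCN5 U2OS cells · Quantity – 7000 U2OS cells per well · Signal – AlphaScreen proximity luminescence, anti-acetyl-lysine antibody · Schedule – overnight compound treatment, 37 °C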
# Numbers without * were called inactive. These entries were drawn from the full list.
SMILES,PGC1a Ac signal
O=C(CC1S/C(=N/N=C/c2c[nH]c3ccccc23)NC1=O)Nc1ccccc1 (stereo not drawn),-42.2
CCCCCCC1CC(=O)NC(=S)N1 (stereo not drawn),-62.8
O=C(c1cccc(F)c1)N1CCN(C(=O)c2cc(-c3ccc(Cl)cc3Cl)on2)CC1,-42.6
Cc1cc(=O)[nH]c(SCC(=O)N2CCc3ccccc3C2)n1,-51.8
C[C@@H]1CN([C@@H](C)CO)C(=O)c2ccccc2-c2ccccc2CO[C@@H]1CN(C)C(=O)Nc1cccc(Cl)c1Cl,-41.4
N#Cc1ccc(Oc2cccnc2)cc1C#N,52.7*
O=C(CC1CC1)N[C@H]1CC[C@@H](CCNS(=O)(=O)c2ccc(Cl)cc2)O[C@@H]1CO,-67.0
Cc1ccc(NCC(=O)N/N=C\C(Br)=C\c2ccccc2)cc1,145.3*
CC(C)NC(=O)Nc1ccc2c(c1)C(=O)N([C@H](C)CO)C[C@@H](C)[C@H](CN(C)S(=O)(=O)c1ccccc1)OCCCC[C@@H](C)O2,-44.1
CN=C1c2cc3cc(OC)ccc3n2CCN1Cc1ccccc1,83.3*
C[C@@H](C(=O)Nc1nc2ccc(F)cc2s1)N1C(=O)C2CC=CCC2C1=O (stereo partly drawn),-47.2
COc1cccc(C(=O)CSc2nnc(CNS(=O)(=O)c3ccc(C)cc3)n2C)c1,-88.6
O=C(O)c1ccc(N/N=C/C(Br)=C/c2ccccc2)cc1,54.0*
CCCOc1ccccc1-n1sc2c(c1=S)-c1cc(OC)cc3c1N(C(=O)C3=O)C2(C)C,-49.0
O=C(C(Br)=Cc1ccccc1)c1ccccc1,159.7*
Clc1ccccc1OCCCCN1CCCC1,-42.0
COc1cccc(N(CC(=O)NCc2cccnc2)S(C)(=O)=O)c1,88.8*
COc1ccc2c(c1)CC/C(=C/c1cc(OC)c(OC)c(OC)c1)C2=O,-52.5
O=C(NC1CCCCC1)C(c1ccc2ncccc2c1)N(Cc1ccc2c(c1)OCO2)C(=O)c1ccc2c(c1)OCCO2 (stereo not drawn),-96.0
CN(C)c1ccc(/C=N/N(CCC#N)C2=NS(=O)(=O)c3ccccc32)cc1,-52.1
N#Cc1ccc(C(=O)CSc2nnc(-c3ccc(C(F)(F)F)cn3)s2)cc1,-47.4
C[C@@H]1CN([C@@H](C)CO)C(=O)CCCn2cc(nn2)CO[C@H]1CN(C)Cc1ccncc1,-51.2
c1ccc(CN2OCC3Cn4c(nc5ccccc54)C32)cc1 (stereo not drawn),-40.5
NC(=O)C1CCCCc2c1[nH]c1ccc(Cl)cc21 (stereo not drawn),663.8*
C[C@H]1CN([C@@H](C)CO)C(=O)c2cc(-c3cncnc3)cnc2O[C@@H]1CN(C)C(=O)c1cccc(F)c1,-51.2
SMILES,PGC1a Ac signal
Cc1ccc(NC(=O)c2ccc(NCC3CCCO3)c([N+](=O)[O-])c2)cc1Cl (stereo not drawn),-43.3
COc1ccc(N(CC(=O)Nc2ccccc2Cl)S(=O)(=O)c2ccc(C)cc2)cc1OC,-45.1
CCOC(=O)CCS(=O)(=O)c1nc(-c2ccccc2)cc(C(F)(F)F)n1,-67.6
CCCCCCCCCSc1n[nH]c(N)n1,-25.4
CC(=O)c1c(N2CCOCC2)nc(=O)n(-c2ccccc2)c1C,-44.3
Cc1nc([N+](=O)[O-])c(Br)n1Cc1ccc(Cl)c(Cl)c1,89.8*
CC[C@H](C)[C@@H]1OC(=O)[C@@H](C)[C@@H](CC)NC(=O)[C@H](C)N(C)C(=O)C(C)(C)C(=O)C(C)NC(=O)[C@H](Cc2ccccc2)N(C)C(=O)[C@H](C(C)C)N(C)C(=O)CNC(=O)[C@H](CC(C)C)N(C)C(=O)CNC1=O (stereo partly drawn),-76.1
CCn1c(C(=O)NC2CCC(C)CC2)cc2sccc21 (stereo not drawn),-44.0
CC(C)Cn1cnc2c(N)nc3ccccc3c21,-42.3
COc1cccc(-c2ccc(C3[C@@H]4CN(S(=O)(=O)c5cccc(OC)c5)C[C@H]3N4)cc2)c1 (stereo partly drawn),57.5*
CCOC(=O)C1(CC2CCCCO2)CCN(C(=O)Nc2ccc(SC)cc2)CC1 (stereo not drawn),-55.7
CC(=O)Nc1cccc(OCC(=O)Nc2ccccc2)c1,51.3*
CCOC(=O)CSc1nc2cc3c(cc2cc1C#N)OCCO3,-40.3
C[C@H](CO)N1C[C@H](C)[C@@H](CN(C)Cc2ccc(C(F)(F)F)cc2)OCc2cnnn2CCCC1=O,-54.6
CC(C)Cc1nnc(NC(=O)c2cc3c(s2)CCC3)s1,-43.2
COc1ccc(S(=O)(=O)N(C)C[C@H]2Oc3c(NS(=O)(=O)c4ccc(C)cc4)cccc3C(=O)N([C@H](C)CO)C[C@H]2C)cc1,-40.5
O=C(CC1SC(=NCc2ccccc2)NC1=O)Nc1ccccc1 (stereo not drawn),98.6*
COc1ccc(NC(=O)/C(Cl)=C(/Cl)S(=O)Cc2ccccc2)cn1 (stereo not drawn),-71.4
CCOC(=O)c1c(NC(=O)c2c(Br)cnn2CC)sc(C)c1C,82.8*
CCOC(=O)c1c(C)n(C)c2ccc(OCC(O)Cn3nc(C)c(Br)c3C)cc12 (stereo not drawn),61.0*
O=C(CNc1cccc([N+](=O)[O-])c1)N/N=C/c1ccc([N+](=O)[O-])o1,91.5*

# Bioassay records (PubChem)
